According to ChEMBL document CHEMBL2375313, “Synthesis, in vitro antitumor evaluation and DNA-binding study of novel tetrahydroquinolines and some derived tricyclic and tetracyclic ring systems” (Eur J Med Chem, 2013):

Tests used:
Type in all cases: functional
HL-60(TB) = assay: Cytotoxicity against human HL-60(TB) cells assessed as growth inhibition at 10 uM after 48 hrs by sulphorhodamine B assay; conditions: HL-60, 48 h, read-out: GI
Outline: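 NCI-60 one-dose primary screen run to the Drug Evaluation Branch protocol. Cells are exposed to a single 10 µM concentration for 48 h continuously, and growth is read by SRB protein assay. Data are reported as percent growth of treated cells, expressed as % growth inhibition.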

A498 = assay: Cytotoxicity against human A498 cells assessed as growth inhibition at 10 uM after 48 hrs by sulphorhodamine B assay; conditions: A498, 48 h, read-out: GI
Outline: (§1)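 NCI-60 one-dose screen per the NCI Drug Evaluation Branch protocol. Cells given a single 10 µM concentration with 48 h continuous exposure. Growth estimated by sulphorhodamine B protein assay. Result expressed as percentage growth inhibition relative to untreated growth.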

UACC-62 = assay: Cytotoxicity against human UACC62 cells assessed as growth inhibition at 10 uM after 48 hrs by sulphorhodamine B assay; conditions: UACC-62, 48 h, read-out: GI; outline: as §1
RPMI-8226 = assay: Cytotoxicity against human RPMI8226 cells assessed as growth inhibition at 10 uM after 48 hrs by sulphorhodamine B assay; conditions: RPMI-8226, 48 h, read-out: GI; outline: as §1
M14 = assay: Cytotoxicity against human M14 cells assessed as growth inhibition at 10 uM after 48 hrs by sulphorhodamine B assay; conditions: M14, 48 h, read-out: GI; outline: as §1
SNB-75 = assay: Cytotoxicity against human SNB75 cells assessed as growth inhibition at 10 uM after 48 hrs by sulphorhodamine B assay; conditions: SNB-75, 48 h, read-out: GI; outline: as §1
SK-MEL-5 = assay: Cytotoxicity against human SK-MEL-5 cells assessed as growth inhibition at 10 uM after 48 hrs by sulphorhodamine B assay; conditions: SK-MEL-5, 48 h, read-out: GI; outline: as §1
CAKI-1 = assay: Cytotoxicity against human Caki1 cells assessed as growth inhibition at 10 uM after 48 hrs by sulphorhodamine B assay; conditions: CAKI-1, 48 h, read-out: GI; outline: as §1
SK-MEL-2 = assay: Cytotoxicity against human SK-MEL-2 cells assessed as growth inhibition at 10 uM after 48 hrs by sulphorhodamine B assay; conditions: SK-MEL-2, 48 h, read-out: GI; outline: as §1
CCRF-CEM = assay: Cytotoxicity against human CCRF-CEM cells assessed as growth inhibition at 10 uM after 48 hrs by sulphorhodamine B assay; conditions: read-out: GI; outline: as §1
SNB-19 = assay: Cytotoxicity against human SNB19 cells assessed as growth inhibition at 10 uM after 48 hrs by sulphorhodamine B assay; conditions: SNB-19, 48 h, read-out: GI; outline: as §1
IGROV-1 = assay: Cytotoxicity against human IGROV1 cells assessed as growth inhibition at 10 uM after 48 hrs by sulphorhodamine B assay; conditions: IGROV-1, 48 h, read-out: GI; outline: as §1
U-251 = assay: Cytotoxicity against human U251 cells assessed as growth inhibition at 10 uM after 48 hrs by sulphorhodamine B assay; conditions: U-251, 48 h, read-out: GI; outline: as §1
MDA-MB-468 = assay: Cytotoxicity against human MDA-MB-468 cells assessed as growth inhibition at 10 uM after 48 hrs by sulphorhodamine B assay; conditions: MDA-MB-468, 48 h, read-out: GI; outline: as §1
OVCAR-5 = assay: Cytotoxicity against human OVCAR5 cells assessed as growth inhibition at 10 uM after 48 hrs by sulphorhodamine B assay; conditions: OVCAR-5, 48 h, read-out: GI; outline: as §1
DU-145 = assay: Cytotoxicity against human DU145 cells assessed as growth inhibition at 10 uM after 48 hrs by sulphorhodamine B assay; conditions: DU-145, 48 h, read-out: GI; outline: as §1
HOP-92 = assay: Cytotoxicity against human HOP92 cells assessed as growth inhibition at 10 uM after 48 hrs by sulphorhodamine B assay; conditions: HOP-92, 48 h, read-out: GI; outline: as §1
MDA-MB-435 = assay: Cytotoxicity against human MDA-MB-435 cells assessed as growth inhibition at 10 uM after 48 hrs by sulphorhodamine B assay; conditions: MDA-MB-435, 48 h, read-out: GI; outline: as §1
MOLT-4 = assay: Cytotoxicity against human MOLT4 cells assessed as growth inhibition at 10 uM after 48 hrs by sulphorhodamine B assay; conditions: MOLT-4, 48 h, read-out: GI; outline: as §1
OVCAR-4 = assay: Cytotoxicity against human OVCAR4 cells assessed as growth inhibition at 10 uM after 48 hrs by sulphorhodamine B assay; conditions: OVCAR-4, 48 h, read-out: GI; outline: as §1
SF-295 = assay: Cytotoxicity against human SF295 cells assessed as growth inhibition at 10 uM after 48 hrs by sulphorhodamine B assay; conditions: SF-295, 48 h, read-out: GI; outline: as §1
PC-3 = assay: Cytotoxicity against human PC3 cells assessed as growth inhibition at 10 uM after 48 hrs by sulphorhodamine B assay; conditions: PC-3, 48 h, read-out: GI; outline: as §1
SF-268 = assay: Cytotoxicity against human SF268 cells assessed as growth inhibition at 10 uM after 48 hrs by sulphorhodamine B assay; conditions: SF-268, 48 h, read-out: GI; outline: as §1
ACHN = assay: Cytotoxicity against human ACHN cells assessed as growth inhibition at 10 uM after 48 hrs by sulphorhodamine B assay; conditions: read-out: GI; outline: as §1
T47D = assay: Cytotoxicity against human T47D cells assessed as growth inhibition at 10 uM after 48 hrs by sulphorhodamine B assay; conditions: read-out: GI; outline: as §1
[1] = Cytotoxicity against human EKVX cells assessed as growth inhibition at 10 uM after 48 hrs by sulphorhodamine B assay; conditions: read-out: GI; outline: as §1
A549 = assay: Cytotoxicity against human A549 cells assessed as growth inhibition at 10 uM after 48 hrs by sulphorhodamine B assay; conditions: A549, 48 h, read-out: GI; outline: as §1
Hs-578T = assay: Cytotoxicity against human Hs578T cells assessed as growth inhibition at 10 uM after 48 hrs by sulphorhodamine B assay; conditions: read-out: GI; outline: as §1
LOX IMVI = assay: Cytotoxicity against human LOXIMVI cells assessed as growth inhibition at 10 uM after 48 hrs by sulphorhodamine B assay; conditions: read-out: GI; outline: as §1
UO-31 = assay: Cytotoxicity against human UO31 cells assessed as growth inhibition at 10 uM after 48 hrs by sulphorhodamine B assay; conditions: UO-31, 48 h, read-out: GI; outline: as §1
SR = assay: Cytotoxicity against human SR cells assessed as growth inhibition at 10 uM after 48 hrs by sulphorhodamine B assay; conditions: read-out: GI; outline: as §1
SK-OV-3 = assay: Cytotoxicity against human SKOV3 cells assessed as growth inhibition at 10 uM after 48 hrs by sulphorhodamine B assay; conditions: SK-OV-3, 48 h, read-out: GI; outline: as §1
NCI-H522 = assay: Cytotoxicity against human NCI-H522 cells assessed as growth inhibition at 10 uM after 48 hrs by sulphorhodamine B assay; conditions: NCI-H522, 48 h, read-out: GI; outline: as §1
HCT-116 = assay: Cytotoxicity against human HCT116 cells assessed as growth inhibition at 10 uM after 48 hrs by sulphorhodamine B assay; conditions: HCT-116, 48 h, read-out: GI; outline: as §1
HCT-15 = assay: Cytotoxicity against human HCT15 cells assessed as growth inhibition at 10 uM after 48 hrs by sulphorhodamine B assay; conditions: HCT-15, 48 h, read-out: GI; outline: as §1
K562 = assay: Cytotoxicity against human K562 cells assessed as growth inhibition at 10 uM after 48 hrs by sulphorhodamine B assay; conditions: K562, 48 h, read-out: GI; outline: as §1
MCF7 = assay: Cytotoxicity against human MCF7 cells assessed as growth inhibition at 10 uM after 48 hrs by sulphorhodamine B assay; conditions: MCF7, 48 h, read-out: GI; outline: as §1
NCI-H23 = assay: Cytotoxicity against human NCI-H23 cells assessed as growth inhibition at 10 uM after 48 hrs by sulphorhodamine B assay; conditions: NCI-H23, 48 h, read-out: GI; outline: as §1
HT-29 = assay: Cytotoxicity against human HT-29 cells assessed as growth inhibition at 10 uM after 48 hrs by sulphorhodamine B assay; conditions: HT-29, 48 h, read-out: GI; outline: as §1
NCI/ADR-RES = assay: Cytotoxicity against human NCI/ADR-RES cells assessed as growth inhibition at 10 uM after 48 hrs by sulphorhodamine B assay; conditions: read-out: GI; outline: as §1
RXF 393 = assay: Cytotoxicity against human RXF393 cells assessed as growth inhibition at 10 uM after 48 hrs by sulphorhodamine B assay; conditions: RXF 393, 48 h, read-out: GI; outline: as §1

CC1CCCc2c1nc1ncnc(N)c1c2-c1ccc(Cl)cc1 (configuration not stated)
inhibition of growth at 10 µM (HL-60(TB)): 12.4%
inhibition of growth at 10 µM (A498): 27.7%
inhibition of growth at 10 µM (UACC-62): 13.8%
inhibition of growth at 10 µM (RPMI-8226): 21.3%
inhibition of growth at 10 µM (M14): < 10%
inhibition of growth at 10 µM (SNB-75): 21.5%
inhibition of growth at 10 µM (SK-MEL-5): 10.2%
inhibition of growth at 10 µM (CAKI-1): < 10%
inhibition of growth at 10 µM (SK-MEL-2): < 10%
inhibition of growth at 10 µM (CCRF-CEM): 22.2%
inhibition of growth at 10 µM (SNB-19): 21.3%
inhibition of growth at 10 µM (IGROV-1): < 10%
inhibition of growth at 10 µM (U-251): 14.5%
inhibition of growth at 10 µM (MDA-MB-468): 20%
inhibition of growth at 10 µM (OVCAR-5): < 10%
inhibition of growth at 10 µM (DU-145): < 10%
inhibition of growth at 10 µM (HOP-92): 25.3%
inhibition of growth at 10 µM (MDA-MB-435): < 10%
inhibition of growth at 10 µM (MOLT-4): < 10%
inhibition of growth at 10 µM (OVCAR-4): 17.8%
inhibition of growth at 10 µM (SF-295): < 10%
inhibition of growth at 10 µM (PC-3): 24.2%
inhibition of growth at 10 µM (SF-268): 12.3%
inhibition of growth at 10 µM (ACHN): < 10%
inhibition of growth at 10 µM (T47D): 40%
inhibition of growth at 10 µM [1]: < 10%
inhibition of growth at 10 µM (A549): < 10%
inhibition of growth at 10 µM (Hs-578T): 14.7%
inhibition of growth at 10 µM (LOX IMVI): < 10%
inhibition of growth at 10 µM (UO-31): 10.1%
inhibition of growth at 10 µM (SR): < 10%
inhibition of growth at 10 µM (SK-OV-3): 12%
inhibition of growth at 10 µM (NCI-H522): 11%
inhibition of growth at 10 µM (HCT-116): 14%
inhibition of growth at 10 µM (HCT-15): 10%
inhibition of growth at 10 µM (K562): 25%
inhibition of growth at 10 µM (MCF7): < 10%
inhibition of growth at 10 µM (NCI-H23): < 10%
inhibition of growth at 10 µM (HT-29): 13.3%
inhibition of growth at 10 µM (NCI/ADR-RES): < 10%
inhibition of growth at 10 µM (RXF 393): 11%

CCSc1nc(N)c2c(-c3ccc(OC)cc3)c3c(nc2n1)C(C)CCC3 (configuration not stated)
inhibition of growth at 10 µM (HL-60(TB)): 34.5%
inhibition of growth at 10 µM (A498): < 10%
inhibition of growth at 10 µM (UACC-62): 25%
inhibition of growth at 10 µM (RPMI-8226): 25.5%
inhibition of growth at 10 µM (M14): < 10%
inhibition of growth at 10 µM (SNB-75): < 10%
inhibition of growth at 10 µM (SK-MEL-5): 11.4%
inhibition of growth at 10 µM (CAKI-1): < 10%
inhibition of growth at 10 µM (SK-MEL-2): < 10%
inhibition of growth at 10 µM (CCRF-CEM): 26.4%
inhibition of growth at 10 µM (SNB-19): 12.5%
inhibition of growth at 10 µM (IGROV-1): < 10%
inhibition of growth at 10 µM (U-251): 16%
inhibition of growth at 10 µM (MDA-MB-468): 13.8%
inhibition of growth at 10 µM (OVCAR-5): < 10%
inhibition of growth at 10 µM (DU-145): 24.5%
inhibition of growth at 10 µM (HOP-92): 26.8%
inhibition of growth at 10 µM (MDA-MB-435): < 10%
inhibition of growth at 10 µM (MOLT-4): 29%
inhibition of growth at 10 µM (OVCAR-4): 26.8%
inhibition of growth at 10 µM (SF-295): < 10%
inhibition of growth at 10 µM (PC-3): 31.4%
inhibition of growth at 10 µM (SF-268): < 10%
inhibition of growth at 10 µM (ACHN): 30.8%
inhibition of growth at 10 µM (T47D): 41%
inhibition of growth at 10 µM [1]: < 10%
inhibition of growth at 10 µM (A549): 16%
inhibition of growth at 10 µM (Hs-578T): 36.2%
inhibition of growth at 10 µM (LOX IMVI): 10.6%
inhibition of growth at 10 µM (UO-31): 10.5%
inhibition of growth at 10 µM (SR): < 10%
inhibition of growth at 10 µM (SK-OV-3): < 10%
inhibition of growth at 10 µM (NCI-H522): 13.2%
inhibition of growth at 10 µM (HCT-116): 20%
inhibition of growth at 10 µM (HCT-15): 23.8%
inhibition of growth at 10 µM (K562): 32.5%
inhibition of growth at 10 µM (MCF7): < 10%
inhibition of growth at 10 µM (NCI-H23): < 10%
inhibition of growth at 10 µM (HT-29): 23.3%
inhibition of growth at 10 µM (NCI/ADR-RES): < 10%
inhibition of growth at 10 µM (RXF 393): 25.9%
